Reference: ChEMBL document CHEMBL3120160, “Nucleotide prodrugs of 2'-deoxy-2'-spirooxetane ribonucleosides as novel inhibitors of the HCV NS5B polymerase” (J Med Chem, 2014)

Experiments:
[1] = Cytotoxicity against human HuH7 cells assessed as inhibition of cell proliferation after 3 days by BrdU incorporation assay; format: cell-based, Huh-7
Procedure, shortened: (§1)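 Huh7 HCV replicon cells treated with compound for 3 days in 384-well format; antiviral EC50 and cytotoxic CC50 are each the mean of at least three repeats.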

Hepatitis C virus [2] = assay: Antiviral activity against Hepatitis C virus genotype 1b in human Huh7-luc clone ET replicon cells assessed as inhibition of replicon replication after 3 days by luciferase assay; format: functional, organism-based, Hepacivirus hominis; details: Huh-7, 72 h; procedure, shortened: as §1
[3] = Inhibition of wild type Hepatitis C virus truncated NS5B RNA dependent RNA polymerase lacking C-terminal 21 aminoacids using cIRES as template after 2 hrs by filter plate assay; design: species or system Hepacivirus hominis
Procedure, shortened: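 Wild-type HCV RdRp biochemical assay, tested with the nucleoside 5′-triphosphate (NTP) form; value reported as Ki, the average of two independent experiments.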

Liver [4] = assay: AUC (0 to infinity) in Sprague-Dawley rat liver assessed as triphosphate metabolite level at 50 mg/kg, po administered as single dose; format: ADME, organism-based; design: time infinity, dose 50 mg/kg, route oral; details: in vivo
Liver [5] = assay: AUC (0 to last) in Sprague-Dawley rat liver assessed as triphosphate metabolite level at 50 mg/kg, po administered as single dose; format: ADME, organism-based; design: time 0 - last, dose 50 mg/kg, route oral; details: in vivo
Liver [6] = assay: Tmax in Sprague-Dawley rat liver assessed as triphosphate metabolite level at 50 mg/kg, po administered as single dose; format: ADME, organism-based; design: dose 50 mg/kg, route oral; details: in vivo
Liver [7] = assay: Cmax in Sprague-Dawley rat liver assessed as triphosphate metabolite level at 50 mg/kg, po administered as single dose measured per gm of tissue; format: ADME, organism-based; design: dose 50 mg/kg, route oral; details: in vivo
Hepatocyte [8] = assay: Prodrug activation in human hepatocytes assessed as triphosphate metabolite formation at 10 uM after 8 hrs by LC-MS analysis; format: ADME, cell-based
Procedure, shortened: (§2)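 Prodrugs incubated at 10 μM with rat or human hepatocyte cultures; triphosphate metabolite quantified by LC–MS of cell lysates at 2 and 8 h.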

Hepatocyte [9] = assay: Prodrug activation in rat hepatocytes assessed as triphosphate metabolite formation at 10 uM after 8 hrs by LC-MS analysis; format: ADME, cell-based; procedure, shortened: as §2
Hepatocyte [10] = assay: Prodrug activation in human hepatocytes assessed as triphosphate metabolite formation at 10 uM after 2 hrs by LC-MS analysis; format: ADME, cell-based; procedure, shortened: as §2
Hepatocyte [11] = assay: Prodrug activation in rat hepatocytes assessed as triphosphate metabolite formation at 10 uM after 2 hrs by LC-MS analysis; format: ADME, cell-based; procedure, shortened: as §2
Hepatitis C virus [12] = assay: Ratio of EC50 for Hepatitis C virus genotype 1b harboring NS5B polymerase S282T mutant gene to EC50 for Hepatitis C virus genotype 1b harboring wild type NS5B polymerase in human Huh7-luc clone ET replicon cells by luciferase assay; format: functional, Hepacivirus hominis, Huh-7
Hepatitis C virus [13] = assay: Antiviral activity against Hepatitis C virus genotype 1b harboring NS5B polymerase S282T mutant gene in human Huh7-luc clone ET replicon cells assessed as inhibition of replicon replication after 3 days by luciferase assay; format: functional, organism-based, Hepacivirus hominis; details: Huh-7, 72 h
Procedure, shortened: (§3)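 Activity measured in a transient HCV replicon assay in which the NS5B polymerase carries the S282T substitution.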

Hepatitis C virus [14] = assay: Ratio of EC90 for Hepatitis C virus harboring NS5B polymerase S282T mutant gene to EC90 for Hepatitis C virus harboring wild type NS5B polymerase; format: functional, Hepacivirus hominis
Hepatitis C virus [15] = assay: Antiviral activity against Hepatitis C virus harboring NS5B polymerase S282T mutant gene; format: functional, Hepacivirus hominis; procedure, shortened: as §3

SMILES	CC50 at 72 h [1]	EC50 (Hepatitis C virus [2])	further results
C[C@@]1(F)[C@H](O)[C@@H](CO)O[C@H]1n1ccc(N)nc1=O	> 98 µM	1.9 µM	–
O=c1ccn([C@@H]2O[C@H](CO)[C@@H](O)[C@]23CCO3)c(=O)[nH]1	> 98 µM	> 98 µM	Ki [3]: 2.4 µM
Nc1ccn([C@@H]2O[C@H](CO)[C@@H](O)[C@]23CCO3)c(=O)n1	> 98 µM	17.1 µM	–
C[C@H](N[P@](=O)(OC[C@H]1O[C@@H](n2ccc(N)nc2=O)[C@@]2(CCO2)[C@@H]1O)Oc1ccccc1)C(=O)OCc1ccccc1	> 98 µM	35.8 µM	–
C[C@H](N[P@@](=O)(OC[C@H]1O[C@@H](n2ccc(N)nc2=O)[C@@]2(CCO2)[C@@H]1O)Oc1ccccc1)C(=O)OCc1ccccc1	> 98 µM	41.5 µM	–
C[C@H](N[P@](=O)(OC[C@H]1O[C@@H](n2ccc(=O)[nH]c2=O)[C@@]2(CCO2)[C@@H]1O)Oc1ccccc1)C(=O)OCc1ccccc1	> 98 µM	2.1 µM	–
CCCCOC(=O)[C@H](C)N[P@](=O)(OC[C@H]1O[C@@H](n2ccc(=O)[nH]c2=O)[C@@]2(CCO2)[C@@H]1O)Oc1ccccc1	> 98 µM	2.2 µM	–
C[C@H](N[P@@](=O)(OC[C@H]1O[C@@H](n2ccc(=O)[nH]c2=O)[C@@]2(CCO2)[C@@H]1O)Oc1cccc2ccccc12)C(=O)OCc1ccccc1	> 98 µM	2.3 µM	–
C[C@H](N[P@](=O)(OC[C@H]1O[C@@H](n2ccc(=O)[nH]c2=O)[C@@]2(CCO2)[C@@H]1O)Oc1cccc2ccccc12)C(=O)OCc1ccccc1	> 98 µM	3.7 µM	–
CCCCOC(=O)[C@H](C)NP(=O)(OC[C@H]1O[C@@H](n2ccc(=O)[nH]c2=O)[C@@]2(CCO2)[C@@H]1O)Oc1ccccc1 (some centres undefined)	> 98 µM	3.9 µM	AUC (Liver [4]): 10.48 µg·h/mL; AUClast (Liver [5]): 9.871 µg·h/mL; Tmax (Liver [6]): 6 h; Cmax (Liver [7]): 894 ng/g; Drug metabolism (Hepatocyte [8]): 2730 ng/mL; Drug metabolism (Hepatocyte [9]): 75 ng/mL; Drug metabolism (Hepatocyte [10]): 351 ng/mL; Drug metabolism (Hepatocyte [11]): 152 ng/mL; Ratio EC50 (Hepatitis C virus [12]): 4.8; EC50 (Hepatitis C virus [13]): 18.9 µM
CC[C@H](N[P@](=O)(OC[C@H]1O[C@@H](n2ccc(=O)[nH]c2=O)[C@@]2(CCO2)[C@@H]1O)Oc1ccccc1)C(=O)OCc1ccccc1	> 98 µM	4.6 µM	–
CC[C@H](N[P@@](=O)(OC[C@H]1O[C@@H](n2ccc(=O)[nH]c2=O)[C@@]2(CCO2)[C@@H]1O)Oc1ccccc1)C(=O)OCc1ccccc1	> 98 µM	4.9 µM	–
C[C@H](N[P@@](=O)(OC[C@H]1O[C@@H](n2ccc(=O)[nH]c2=O)[C@@]2(CCO2)[C@@H]1O)Oc1ccccc1)C(=O)OCc1ccccc1	> 98 µM	5 µM	–
CCCCOC(=O)[C@H](C)N[P@@](=O)(OC[C@H]1O[C@@H](n2ccc(=O)[nH]c2=O)[C@@]2(CCO2)[C@@H]1O)Oc1ccccc1	> 98 µM	5.3 µM	–
[N-]=[N+]=N[C@]1(CO)O[C@@H](n2ccc(=O)[nH]c2=O)[C@@H](O)[C@H]1O	–	> 100 µM	–
C[C@@]1(O)[C@H](O)[C@@H](CO)O[C@H]1n1ccc(N)nc1=O	> 98 µM	4.6 µM	–

SMILES	CC50 at 72 h [1]	EC50 (Hepatitis C virus [2])	further results
CC(C)OC(=O)[C@H](C)NP(=O)(OC[C@H]1O[C@@H](n2ccc(N)nc2=O)[C@@]2(CCO2)[C@@H]1O)Oc1ccccc1 (mixture of isomers)	> 98 µM	0.74 µM	–
C[C@H](NP(=O)(OC[C@H]1O[C@@H](n2ccc(N)nc2=O)[C@@]2(CCO2)[C@@H]1O)Oc1ccc(Cl)cc1)C(=O)OCc1ccccc1 (mixture of isomers)	> 98 µM	2.6 µM	–
CC(C)COC(=O)[C@H](C)NP(=O)(OC[C@H]1O[C@@H](n2ccc(=O)[nH]c2=O)[C@@]2(CCO2)[C@@H]1O)Oc1ccccc1 (mixture of isomers)	> 98 µM	0.23 µM	–
O=C(CNP(=O)(OC[C@H]1O[C@@H](n2ccc(=O)[nH]c2=O)[C@@]2(CCO2)[C@@H]1O)Oc1ccc(Cl)cc1)OCc1ccccc1 (mixture of isomers)	> 98 µM	0.32 µM	–
C[C@H](NP(=O)(OC[C@H]1O[C@@H](n2ccc(=O)[nH]c2=O)[C@@]2(CCO2)[C@@H]1O)Oc1ccc(Cl)cc1)C(=O)OCc1ccccc1 (mixture of isomers)	> 98 µM	1.3 µM	–
C[C@H](NP(=O)(OC[C@H]1O[C@@H](n2ccc(=O)[nH]c2=O)[C@@]2(CCO2)[C@@H]1O)Oc1cccc2ccccc12)C(=O)OCc1ccccc1 (mixture of isomers)	> 98 µM	2 µM	AUC (Liver [4]): 9.142 µg·h/mL; AUClast (Liver [5]): 8.427 µg·h/mL; Tmax (Liver [6]): 6 h; Cmax (Liver [7]): 754 ng/g; Drug metabolism (Hepatocyte [8]): 3373 ng/mL; Drug metabolism (Hepatocyte [9]): 107 ng/mL; Drug metabolism (Hepatocyte [10]): 1713 ng/mL; Drug metabolism (Hepatocyte [11]): 293 ng/mL
CC(C)CCOC(=O)[C@H](C)NP(=O)(OC[C@H]1O[C@@H](n2ccc(=O)[nH]c2=O)[C@@]2(CCO2)[C@@H]1O)Oc1ccccc1 (mixture of isomers)	> 98 µM	3.5 µM	–
CC[C@H](NP(=O)(OC[C@H]1O[C@@H](n2ccc(=O)[nH]c2=O)[C@@]2(CCO2)[C@@H]1O)Oc1ccccc1)C(=O)OCc1ccccc1 (mixture of isomers)	> 98 µM	5.7 µM	AUClast (Liver [5]): 1.108 µg·h/mL; Tmax (Liver [6]): 6 h; Cmax (Liver [7]): 419 ng/g; Drug metabolism (Hepatocyte [8]): 1480 ng/mL; Drug metabolism (Hepatocyte [9]): 87 ng/mL; Drug metabolism (Hepatocyte [10]): 202 ng/mL; Drug metabolism (Hepatocyte [11]): 215 ng/mL
C[C@H](NP(=O)(OC[C@H]1O[C@@H](n2ccc(=O)[nH]c2=O)[C@@]2(CCO2)[C@@H]1O)Oc1ccccc1)C(=O)OCc1ccccc1 (mixture of isomers)	> 98 µM	5.7 µM	AUClast (Liver [5]): 3.263 µg·h/mL; Tmax (Liver [6]): 2 h; Cmax (Liver [7]): 775 ng/g; Drug metabolism (Hepatocyte [8]): 2457 ng/mL; Drug metabolism (Hepatocyte [9]): 81 ng/mL; Drug metabolism (Hepatocyte [10]): 304 ng/mL; Drug metabolism (Hepatocyte [11]): 112 ng/mL
Cc1ccc(C(C)C)c(OP(=O)(N[C@@H](C)C(=O)OCc2ccccc2)OC[C@H]2O[C@@H](n3ccc(=O)[nH]c3=O)[C@@]3(CCO3)[C@@H]2O)c1 (mixture of isomers)	29.6 µM	7.5 µM	–
CC(C)OC(=O)[C@H](C)NP(=O)(OC[C@H]1O[C@@H](n2ccc(=O)[nH]c2=O)[C@@]2(CCO2)[C@@H]1O)Oc1ccccc1 (mixture of isomers)	> 98 µM	20.9 µM	–
COC(=O)C(C)(C)NP(=O)(OC[C@H]1O[C@@H](n2ccc(=O)[nH]c2=O)[C@@]2(CCO2)[C@@H]1O)Oc1ccccc1 (mixture of isomers)	> 98 µM	37.9 µM	–
O=C(OCc1ccccc1)[C@@H](NP(=O)(OC[C@H]1O[C@@H](n2ccc(=O)[nH]c2=O)[C@@]2(CCO2)[C@@H]1O)Oc1ccccc1)c1ccccc1 (mixture of isomers)	> 92.8 µM	> 87.2 µM	–
CC[C@H](NP(=O)(OC[C@H]1O[C@@H](n2ccc(=O)[nH]c2=O)[C@@]2(CCO2)[C@@H]1O)Oc1ccccc1)C(=O)OC(C)C (mixture of isomers)	> 98 µM	> 96.4 µM	–
CC(C)OC(=O)[C@H](C)N[P@](=O)(OC[C@H]1O[C@@H](n2ccc(=O)[nH]c2=O)[C@](C)(F)[C@@H]1O)Oc1ccccc1 [SOFOSBUVIR]	–	–	Ratio (Hepatitis C virus [14]): 18.6; EC90 (Hepatitis C virus [15]): 7.8 µM
